Compound activity: PubChem BioAssay, several laboratories
TbMetRS inhib = Trypanosoma brucei MetRS inhibition. inhibition, % at 11.9 µM. AID 624268. purified T. brucei MetRS, ATP depletion, Kinase-Glo luminescence. actives 0.4% (n = 360,000);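 active means inhibition above a per-plate cutoff of the control wells' mean inhibition plus 3 SD, cut at about 5.5% in these data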;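 further: 0% = DMSO wells median and 100% = median of wells with control inhibitor compound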
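Test system – parasite MetRS enzyme · Reagent – substrates ATP, L-methionine and bulk Escherichia coli tRNA · Doses – 11.9 µM compound single dose, 0.9% DMSO · Times – 15 min enzyme-compound preincubation, 2 h reaction, 10 min detection, 25 °C · Signal – Kinase-Glo luminescence, ATP depletion format · Controls – DMSO-only wells as low control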
UCH37 inh = blocks the human deubiquitinase UCH37. Q9Y5K5. actives 0.33% (n = 330,000). purified proteasome/UCH37, Ub-AMC cleavage fluorescence. inhibition, % (concentration not given with the values);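 active means mean inhibition over replicate wells above about 20%, limit read from the data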;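 further: 0% = compound-free wells with enzyme and 100% = wells lacking proteasome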
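Material: Human UCH37 enzyme supplied as purified proteasome complex | Schedule: 30 min preincubation with enzyme, 25 min cleavage at room temperature | Detection: AMC fluorescence 355/460 nm | Measure: % inhibition of Ub-AMC cleavage fluorescence | Controls: Wells without proteasome as full block, compound-free enzyme plus substrate as uninhibited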
ATG4B inhibitor = inhibitors of human ATG4B cysteine protease. ATG4B cleavage of LC3-PLA2, NBD-HPC fluorescence, 1 h. Q9Y4P1. inhibition, % at 8.33 µM. actives 0.51% (n = 340,000). AID 504462; in the data active means inhibition above about 40%
Rin1 Abl inh = inhibitors of human Rin1-Abl protein interaction | P00519+Q13671 | TR-FRET Rin1/Abl binding, biochemical | inhibition, % at 7.35 µM | actives 0.4% (n = 360,000) | AID 588664; in the data active means inhibition above about 5%, passing the limit was not always enough
ATG4B confirm = ATG4B (human) inhibition, single-dose confirmed. actives 92% (n = 320). inhibition, % at 8.33 µM. ATG4B protease fluorescent substrate cleavage assay. AID 504757. shares compounds with ATG4B inhibitor; in the data active means inhibition above about 39%
PLA2 ctr = inhibits human PLA2, flagging false ATG4B inhibitors | purified PLA2, NBD-C6-HPC fluorescence, 45 min | shares compounds with ATG4B inhibitor | actives 66% (n = 1,600) | inhibition, % at 8.33 µM; in the data active means inhibition above about 50%
Numbers without * were called inactive; i = inactive; . = not tested or not shown. This is a sample that favours compounds with a hit; in the whole collection about 1.4% have one here.

SMILES	TbMetRS inhib	UCH37 inh	ATG4B inhibitor	Rin1 Abl inh	PLA2 ctr	others
Nc1cccc2nsnc12	0.0	5.0	-2.5	0.4	.
CCc1cccc(C)c1NC(=O)CCCSc1nc2ccccc2s1	-0.8	1.8	64.8*	-0.7	57.4*
CC1(C)COC(c2cccn2Cc2ccc(F)cc2Cl)=N1	-0.5	6.3	1.8	-0.5	.
CC1CC(C)CN(C(=O)c2ccc3c(c2NCCO)C(=O)c2ccccc2C3=O)C1 (stereo not given)	-0.2	5.9	58.5*	-12.0	66.5*
COc1cccc(OC)c1C(=O)Nc1ccc(N2CCCC2)cc1	-0.8	0.8	5.7	0.6	.
O=C(N/N=C\C=C\c1ccc(Br)cc1)c1ccc2c(c1)OCO2	-0.2	.	3.4	-1.7	.
CCOCCCNc1nc2nc3ccc(C)cn3c(=O)c2cc1C(=O)NCC1CCCO1 (stereo not given)	-0.3	i	-2.7	-0.8	.
COCCCn1c(SCc2nnc(-c3ccc(OC)c(OC)c3)o2)nc2ccccc2c1=O	-1.4	4.0	7.2	-1.1	.
CNc1ncnc2c1ncn2[C@H]1CN(Cc2ccc(Cl)cc2)C[C@@H](CO)O1	0.0	.	.	-1.5	.
O=C(Nc1nc(-c2cc3ccccc3oc2=O)cs1)c1ccco1	-0.8	-133.1	-7.0	-0.5	.
Cc1sc2nc(C3CC3)nc(SCC(=O)N3CCCc4ccccc43)c2c1C	.	-0.5	.	.	.
N#Cc1c(N)[nH]c2ccc(Sc3ccccc3)cc12	-0.3	.	41.2*	-0.2	40.1	ATG4B confirm=67.7*
Cc1c(Cl)cccc1NS(=O)(=O)c1ccc2c(c1)C1C=CCC1C(c1ccc(C(=O)O)cc1)N2 (stereo not given)	3.1	-1.2	101.0*	9.2*	91.6*
O=C(c1cccc(C(F)(F)F)c1)C1CCCN(Cc2ccc(OCCO)cc2)C1 (stereo not given)	0.2	1.0	22.0	2.8	.
CC(C)(C)[C@@H]1C=C(C(=O)N2CCN(Cc3ccccc3)CC2)O[C@H](OCc2ccc(CO)cc2)C1	-0.2	4.7	-12.6	4.8	.
Cc1cc(C=Nn2c(COc3ccccc3)nc3ccccc3c2=O)c(O)c([N+](=O)[O-])c1	.	6.5	.	.	.
O=[N+]([O-])c1ccc(O)c(C=Nc2ccc3nc(-c4ccccc4)[nH]c3c2)c1	0.5	-267.1	41.7*	-1.8	37.3
C=CCN1C(=O)[C@@H]2Cc3c([nH]c4ccccc34)C(c3ccc(O)cc3)N2C1=S (stereo not given in full)	-0.6	4.0	9.3	2.4	.
O=C(O)CC/C(=C\c1ccc(Cl)c([N+](=O)[O-])c1)c1nc2ccccc2s1	1.6	6.7	49.0*	-2.0	36.6	ATG4B confirm=63.5*
O=c1[nH]c(NNC(=S)NCc2ccccc2)nc2c1C1(CCCCC1)Cc1ccccc1-2	-1.3	-49.4	71.8*	2.9	79.5*
ON=Cc1cnc(N2CCN(c3ccccc3)CC2)s1	.	3.5	.	.	.
CCn1cc(C(=O)OCC(=O)c2cc(C)n(-c3ccccc3F)c2C)c(=O)c2ccc(C)nc21	-0.1	2.0	71.4*	-1.5	74.8*
Cc1nnc(N2CCCC(C(=O)NCc3cccc(F)c3)C2)c2nn(-c3ccccc3)c(C)c12 (stereo not given)	-0.1	-80.4	50.2*	0.0	36.9
Cc1ccc(-n2c(SCc3cn4ccsc4n3)nc3ccccc3c2=O)cc1	-0.3	-1.7	74.1*	1.2	79.0*
COc1cc(NS(=O)(=O)c2ccc(NC(=S)NC(=O)/C=C/c3ccco3)cc2)ncn1	0.0	8.2	56.1*	3.1	12.4	ATG4B confirm=46.5*
CCOc1ccc(NC(=O)C(C)Sc2nccn2C)cc1 (stereo not given)	-0.2	1.2	-6.7	3.6	.
O=C1Nc2ccccc2S/C1=C/NCc1ccccc1Cl	0.5	-0.4	55.4*	2.6	61.0*
Cc1cccc(Cc2cnc(N3C(=N)SC(c4ccccc4)C3=O)s2)c1 (stereo not given)	-0.4	4.5	49.6*	-3.7	43.0
O=C(CSc1nc2ccccc2c(=O)n1Cc1ccccc1)Nc1ccc(Br)cc1C(=O)O	0.2	-0.1	44.8*	1.7	38.8	ATG4B confirm=60.5*
O=C(NCc1cccc(Cl)c1)c1ccc(CS(=O)Cc2ccccc2Cl)o1 (stereo not given)	5.1	-0.3	68.8*	-6.3	69.3*
